Results on 37 sequences are retold here after the array DNA melting data of Ke et al. (doi:10.1101/2024.01.08.574731).

Data set [1] is described as follows: folding enthalpy; higher = less favourable; fluorescence melt of hairpins on a sequencing array, two-state fit. To be noted: sodium 0.088 M. Put shortly: (§1)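 To match UV melts, fitted temperatures were raised by 9.35 °C. These fits were bootstrapped two-state models that gave melting temperature and folding enthalpy, combined by inverse variance over four replicates. The input was normalised Cy3 fluorescence of library hairpins with annealed Cy3 and quencher oligos on a sequenced MiSeq flow cell, imaged in 50 mM Na-HEPES pH 8.0, 25 mM NaCl in 2.5 °C steps up to 60 °C.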

A short description of data set [2]: melting temperature; fluorescence melt of hairpins on a sequencing array, two-state fit, raised by 9.35 °C to match UV melts. As to conditions: sodium 0.088 M. In short, it runs like this: as §1

Consider GTTACGGGAAACTGTAAC (((((.(....).))))), for which, in data set [1], the folding enthalpy is -32.7 kcal/mol. In addition, the Tm in data set [2] worked out at 45.6 °C.
On to GCAGAGCGAAAGCTTAGC ((..(((....)))..)), for which the folding enthalpy in data set [1] is -17.5 kcal/mol. The Tm in data set [2] turned out to be 41.7 °C.
As for GATCCCATCAGGGATC ((((((....)))))), the folding enthalpy in data set [1] was -36.3 kcal/mol. Besides, the Tm in data set [2] came to 65.7 °C.
Take GCACCGCGAAAGCCGCGC ((.(.((....)).).)): the folding enthalpy in data set [1] is -16.8 kcal/mol. In data set [2], the Tm was determined as 41.4 °C.
In the case of GGGGACGAAAGTCCTCCC ((((((....)))..))), the folding enthalpy in data set [1] is -10.8 kcal/mol. The Tm in data set [2] came to 48.3 °C.
With GATCCCGCTGGGGATC ((((((....)))))), the folding enthalpy in data set [1] is -36.9 kcal/mol. In addition, in data set [2], the Tm came out at 60.8 °C.
Consider GCCCGCCGAAAGGCCGGC (((.(((....))).))), for which, in data set [1], the folding enthalpy was -19.4 kcal/mol. Also, the Tm in data set [2] came to 64.8 °C.
Take GATCGATGTATCGATC ((((((....)))))): the folding enthalpy in data set [1] is -40.9 kcal/mol. Also, in data set [2], the Tm was found to be 58.4 °C.
The corresponding values for GGGTTGGGAAACCAGCCC (((.(((....))).))) are -46.6 kcal/mol and 56 °C.
With GGTAACGAAAGTTAGACC ((((((....)))..))), the folding enthalpy in data set [1] is -13 kcal/mol. Besides, the Tm in data set [2] is 33.6 °C.
Consider GTGCGCTCGAAAGAGCAC (((..(((....)))))), for which, in data set [1], the folding enthalpy is -14.1 kcal/mol. The Tm in data set [2] worked out at 59.9 °C.
With GTGGTTGCGAAAGCACAC (((..(((....)))))), the folding enthalpy in data set [1] is -15.6 kcal/mol. In addition, in data set [2], the Tm stood at 42.7 °C.
Turning to GTTAAAACGAAAGTTAAC (((..(((....)))))), the folding enthalpy in data set [1] is -16.6 kcal/mol. The Tm in data set [2] came to 26.3 °C.
In the case of GTCGTCCGAAAGGAGAC (((.(((....)))))), the folding enthalpy in data set [1] is -20.6 kcal/mol. Moreover, the Tm in data set [2] was 49.3 °C.
With GCGCTCGAAAGAGTTCGC ((((((....)))..))), the folding enthalpy in data set [1] is -22.1 kcal/mol. The Tm in data set [2] was determined as 43.8 °C.
GTCTTGGGAAACCAGGAC (((.(((....))).))): the folding enthalpy in data set [1] was -30.3 kcal/mol. The Tm in data set [2] was 47.2 °C.
Taken in the same sequence, the figures for GATCGATGGGTCGATC ((((((....)))))) were -39.7 kcal/mol and 57.5 °C.
In the case of GAGTGAGGAAACTTACTC ((((.((....)).)))), in data set [1], the folding enthalpy was -28 kcal/mol. In data set [2], the Tm stood at 38.1 °C.
Turning to GGATTAGGAAACCAATCC (((((.(....).))))), the folding enthalpy in data set [1] was -34 kcal/mol. Also, the Tm in data set [2] is 34.4 °C.
On to GGCCCCGGAAACGGGACC ((.((((....)))).)), for which the folding enthalpy in data set [1] is -25.8 kcal/mol. Further, the Tm in data set [2] is 59 °C.
Regarding GAGACGCCGAAAGGCCTC (((..(((....)))))), the folding enthalpy in data set [1] was -8.48 kcal/mol. In addition, the Tm in data set [2] was found to be 30.6 °C.
As for GTTGCCGGAAACAGCAAC (((((.(....).))))), the folding enthalpy in data set [1] is -27.4 kcal/mol. Also, the Tm in data set [2] was 46.9 °C.
Take GAAACCGAAAGGTGCTTC ((((((....)))..))): in data set [1], the folding enthalpy is -19.4 kcal/mol. Further, in data set [2], the Tm is 43.5 °C.
The corresponding values for GCCGATGGAAACGTCGGC (((((.(....).))))) are -44.9 kcal/mol and 62.7 °C.
In the case of GCACCCCCGAAAGGGTGC (((..(((....)))))), in data set [1], the folding enthalpy is -30.6 kcal/mol. The Tm in data set [2] is 66.6 °C.
GCGACCCGTCGC ((((....)))): the folding enthalpy in data set [1] is -40.1 kcal/mol. For the same sequence, the Tm in data set [2] came out at 60.7 °C.
Consider GGACTCACGAAAGTGTCC (((..(((....)))))), for which, in data set [1], the folding enthalpy is -19.3 kcal/mol. Also, the Tm in data set [2] is 41.5 °C.
For GATTGCGAAAGCATGATC ((((((....)))..))), the folding enthalpy in data set [1] was -11.6 kcal/mol. Moreover, in data set [2], the Tm came out at 36.3 °C.
Taken in the same sequence, the figures for GATCGGTCATCCGATC ((((((....)))))) were -39.7 kcal/mol and 59.4 °C.
Taken in the same sequence, the figures for GCTTTGACGAAAGTCAGC (((..(((....)))))) were -12 kcal/mol and 33.2 °C.
Take GAGATAGGAAACCATCTC (((((.(....).))))): the folding enthalpy in data set [1] was -23.5 kcal/mol. The Tm in data set [2] was 34.1 °C.
GTCCTAGCGAAAGCTGAC (((..(((....)))))): in data set [1], the folding enthalpy is -12.7 kcal/mol. Moreover, the Tm in data set [2] was 31.5 °C.
Taken in the same sequence, the figures for GCCTGCGAAAGCAAGGGC ((((((....)))..))) were -18.7 kcal/mol and 61.3 °C.
For GCTCGTGGAAACGCGAGC (((((.(....).))))), the folding enthalpy in data set [1] is -47.9 kcal/mol. Further, in data set [2], the Tm stood at 63.2 °C.
Consider GAAAAGGAAACTTTTC ((((((....)))))), for which the folding enthalpy in data set [1] was -25.2 kcal/mol. Further, the Tm in data set [2] was determined as 39.7 °C.
For GTAACACGAAAGTGTAC (((.(((....)))))), the folding enthalpy in data set [1] is -14 kcal/mol. In addition, the Tm in data set [2] is 42.8 °C.
Taken in the same sequence, the figures for GCGATTGCGAAAGCACGC (((..(((....)))))) were -20.1 kcal/mol and 51.4 °C.
